From PubChem BioAssay
GASC1 inh: inhibitors of GASC-1 (KDM4C) histone demethylase, primary screen, biochemical, single concentration HTS; Lysine-specific demethylase 4C (Homo sapiens), Q9H3R0; GST-KDM4C 2-372, H3K9me3 peptide, LANCE TR-FRET; inhibition, % at 12.5 µM; actives 0.15% (n = 96,000); AID 720574, 2013;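 active means mean replicate inhibition above about 25%, with at least 55% of replicates also reaching it, limit read from the data, passing the limit was not always enough; inconclusive means only one of those two conditions met; inactive means neither condition met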
Target sequence (Q9H3R0 2-372 limits assumed): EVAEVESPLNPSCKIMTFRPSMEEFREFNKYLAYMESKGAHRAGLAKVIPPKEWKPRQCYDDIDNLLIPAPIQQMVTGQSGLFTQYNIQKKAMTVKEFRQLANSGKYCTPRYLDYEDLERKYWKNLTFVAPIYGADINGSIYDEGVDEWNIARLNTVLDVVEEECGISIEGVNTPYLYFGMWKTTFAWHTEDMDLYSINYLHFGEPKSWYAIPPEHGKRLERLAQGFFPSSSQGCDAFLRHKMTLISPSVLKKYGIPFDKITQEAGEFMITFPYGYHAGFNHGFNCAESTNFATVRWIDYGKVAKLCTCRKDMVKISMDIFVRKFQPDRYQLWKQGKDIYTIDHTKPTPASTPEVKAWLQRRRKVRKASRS
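Material: GST-tagged GASC-1 (JMJD2C) catalytic fragment, aa 2-372 / Quantity: enzyme final amount 10 nM / Medium: HEPES buffer, pH 7.5, plus ascorbate / Doses: one test concentration per compound / Incubation: 30 min reaction, 60 min detection, RT / Measured by: LANCE TR-FRET / Read-out: inhibition from TR-FRET ratio decrease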
T cruzi growth-1: T. cruzi intracellular proliferation inhibitors, primary screen, cell-based, beta-gal Tulahuen parasites, NIH3T3 host, luminescence; T. cruzi beta-gal in NIH3T3, GalScreen luminescence, 90 h; inhibition, % at 8.34 µM; actives 5.9% (n = 77,000);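 active means mean inhibition above about 93%, with at least 55% of replicates each passing it, limit read from the data, passing the limit was not always enough; inconclusive means only one of those two conditions holds; inactive means neither condition holds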
IDH1 mut inh: inhibitors of IDH1 R132H reductase, primary screen, biochemical, plate reader, single point. Isocitrate dehydrogenase [NADP] cytoplasmic (Homo sapiens), O75874. diaphorase/resazurin fluorescence, 60 min. inhibition, % at 10 µM. actives 0.18% (n = 70,000); in the data active means inhibition above about 34%; inconclusive means no clear call, values can overlap the other calls; inactive means below about 11%
Target sequence (O75874 whole entry R132H): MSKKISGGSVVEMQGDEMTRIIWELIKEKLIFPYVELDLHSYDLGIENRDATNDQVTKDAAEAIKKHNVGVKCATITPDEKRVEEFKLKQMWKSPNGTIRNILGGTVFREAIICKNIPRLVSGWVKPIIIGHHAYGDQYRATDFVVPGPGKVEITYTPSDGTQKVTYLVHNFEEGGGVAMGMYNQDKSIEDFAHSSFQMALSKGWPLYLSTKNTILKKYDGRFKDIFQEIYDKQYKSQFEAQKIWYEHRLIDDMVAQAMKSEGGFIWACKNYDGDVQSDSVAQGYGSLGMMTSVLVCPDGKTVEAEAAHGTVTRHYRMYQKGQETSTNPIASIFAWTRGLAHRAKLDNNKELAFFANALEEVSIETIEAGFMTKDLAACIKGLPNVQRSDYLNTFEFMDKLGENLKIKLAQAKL
T cruzi growth-2: T. cruzi intracellular proliferation inhibitors, confirmation, cell-based, NIH3T3 host, beta-gal parasite, luminescence, cherry-pick | actives 72% (n = 5,600) | T. cruzi beta-gal in NIH3T3, GalScreen luminescence, 90 h | shares compounds with T cruzi growth-1 | inhibition, % at 8.35 µM | AID 651739, 2012;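 active means mean replicate inhibition above about 95% and at least 55% of replicates individually reaching it, limit read from the data; inconclusive means only one of the two criteria is met; inactive means neither criterion is met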
T cruzi growth-3: inhibitors of intracellular T. cruzi replication, confirmation, NIH3T3 host cells, beta-gal parasites, cherry-pick, set 2. shares compounds with T cruzi growth-1. T. cruzi beta-gal in NIH3T3, GalScreen luminescence, 90 h. inhibition, % at 2.09 µM. actives 21% (n = 5,600). AID 651740, 2012;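 active means mean inhibition above about 95%, with at least 55% of replicates also reaching it, limit read from the data; inconclusive means meets just one of the two conditions; inactive means meets neither condition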
3T3 cytotox: cytotoxicity in mouse NIH/3T3 fibroblasts, confirmation, cytotoxicity control for T. cruzi proliferation inhibitor project, cell-based, cherry-pick, single point; AID 651742, 2012; shares compounds with T cruzi growth-1; actives 14% (n = 5,600); NIH/3T3 viability, CellTiter-Glo ATP luminescence, 90 h; cytotoxicity (signal decrease), % at 8.35 µM;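 active means mean signal decrease across replicates above about 35% based on untreated-well scatter, with enough replicates individually passing, limit read from the data; inconclusive means no rule stated though some were filed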
3T3 cytotox 2: NIH/3T3 fibroblast cytotoxicity, confirmation, cytotoxicity control, cell-based, cherry-pick, single point, set 2. shares compounds with T cruzi growth-1. NIH/3T3 viability, CellTiter-Glo ATP luminescence, 90 h. inhibition, % at 24.9 µM. actives 56% (n = 5,600);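 active means mean loss of cell viability signal at or above a set limit, and enough replicates individually reaching it; inconclusive means meets only the mean limit or only the replicate share; inactive means meets neither condition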
Large screens that a line does not name were inactive (follow-up assays come after a bar, where shown). The entries come from a sample that favours hits as a whole.

C[C@@H]1CCCCO[C@@H](CN(C)S(=O)(=O)c2ccc(Cl)cc2)[C@@H](C)CN([C@H](C)CO)C(=O)c2cc(NC(=O)Cc3ccccc3)ccc2O1	none
COc1cccc(C#Cc2ccc3c(c2)[C@H]2[C@H](CCN2C(C)=O)[C@H](CO)N3)c1	none (no result: T cruzi growth-1, IDH1 mut inh)
O=C(O)CCCCCC(=O)N/N=C/c1cc(Br)ccc1O	none (no result: GASC1 inh, T cruzi growth-1)
C/C=C/c1ccc2c(c1)O[C@@H](CN(C)C(=O)c1cccc(F)c1)[C@@H](C)CN([C@@H](C)CO)S2(=O)=O	T cruzi growth-1 inconclusive | T cruzi growth-2 inactive | T cruzi growth-3 inactive | 3T3 cytotox inactive | 3T3 cytotox 2 inconclusive
C[C@H](CO)N1C[C@H](C)[C@H](CN(C)S(C)(=O)=O)Oc2cc(C#CC3CCCC3)ccc2S1(=O)=O	T cruzi growth-1 inconclusive (no result: IDH1 mut inh) | T cruzi growth-2 100 | T cruzi growth-3 inactive | 3T3 cytotox inactive | 3T3 cytotox 2 66
O=S(=O)(Cc1ccccc1)N1CCCCN2[C@H](CO)[C@@H](c3ccc(-c4ccc(F)cc4)cc3)[C@@H]2C1	T cruzi growth-1 109 (no result: IDH1 mut inh) | T cruzi growth-2 108 | T cruzi growth-3 inactive | 3T3 cytotox inactive | 3T3 cytotox 2 102
CNC(=O)C[C@H]1CC[C@H]2[C@@H](COC[C@H](O)CN2S(=O)(=O)c2ccc(Oc3ccccc3)cc2)O1	none (no result: IDH1 mut inh)
CC(C)CC#Cc1ccc2c(c1)O[C@@H](CN(C)S(=O)(=O)c1ccc(F)cc1)[C@H](C)CN([C@@H](C)CO)S2(=O)=O	none (no result: T cruzi growth-1)
O=C(O)Cn1c(=O)n(CC(=O)O)c2ccccc21	none (no result: GASC1 inh, T cruzi growth-1)
C=CC(C)(O)CC/C=C(\C)C(=O)OC1C(CO)OC(OC2OC=CC3(O)C(OC(=O)C4=COC(OC5OC(CO)C(O)C(O)C5O)C5C(C)CCC45)C4OC4(C)C23)C(O)C1O (stereo not given)	none (no result: GASC1 inh, T cruzi growth-1)
COc1cccc(-c2ccc3c(c2)[C@@H]2[C@@H](CCN2S(=O)(=O)c2ccc(F)cc2)[C@@H](CO)N3C)c1	none (no result: IDH1 mut inh)
Cc1ccc(S(=O)(=O)N2CC[C@@H]3[C@H]2c2cc(-c4ccccc4F)ccc2N[C@@H]3CO)cc1	T cruzi growth-1 inconclusive (no result: IDH1 mut inh) | T cruzi growth-2 99 | T cruzi growth-3 inactive | 3T3 cytotox 38 | 3T3 cytotox 2 100
C[C@@H]1CN([C@H](C)CO)C(=O)Cc2cc(NC(=O)Cn3cnnn3)ccc2O[C@H]1CN(C)Cc1ccc(-c2ccccc2)cc1	none
COc1ccc(NC(=O)Nc2ccc3c(c2)C(=O)N([C@H](C)CO)C[C@@H](C)[C@@H](CN(C)Cc2ccccc2)OCCCC[C@H](C)O3)cc1	T cruzi growth-1 103 | T cruzi growth-2 108 | T cruzi growth-3 inactive | 3T3 cytotox inactive | 3T3 cytotox 2 59
COc1ccc(S(=O)(=O)N(C)C[C@@H]2OCCCC[C@H](C)Oc3ccc(NC(=O)Cc4ccccc4)cc3C(=O)N([C@H](C)CO)C[C@H]2C)cc1	none
C[C@H]1CN([C@@H](C)CO)C(=O)c2cc(/C=C/c3ccccc3)cnc2O[C@@H]1CN(C)Cc1ccncc1	none
O=C(NCC[C@@H]1CC[C@H](NS(=O)(=O)c2cccc(Cl)c2)[C@H](CO)O1)c1cnccn1	none
C[C@@H]1CN([C@H](C)CO)C(=O)c2c(c3ccccc3n2C)-c2ccccc2CO[C@@H]1CN(C)S(=O)(=O)c1ccsc1	none
C[C@H]1CN([C@@H](C)CO)C(=O)c2cccc(NC(=O)C3CCOCC3)c2O[C@@H]1CN(C)CC1CC1	none
C[C@@H]1CN([C@@H](C)CO)S(=O)(=O)c2ccc(/C=C/c3ccccc3)cc2O[C@@H]1CN(C)Cc1cccnc1	T cruzi growth-1 88 | T cruzi growth-2 inactive | T cruzi growth-3 inactive | 3T3 cytotox 70 | 3T3 cytotox 2 94
C[C@@H]1CN([C@@H](C)CO)S(=O)(=O)c2ccc(C#CC3CCCC3)cc2O[C@@H]1CN(C)S(C)(=O)=O	T cruzi growth-1 inconclusive | T cruzi growth-2 inactive | T cruzi growth-3 inactive | 3T3 cytotox inactive | 3T3 cytotox 2 67
C[C@@H]1CCCCO[C@@H](CN(C)C(=O)c2ccccc2)[C@@H](C)CN([C@H](C)CO)C(=O)c2cc(NC(=O)Nc3ccc(C(F)(F)F)cc3)ccc2O1	none
Cc1ccc(S(=O)(=O)Nc2ccc3c(c2)C(=O)N([C@H](C)CO)C[C@H](C)[C@H](CN(C)Cc2ccc(C(F)(F)F)cc2)O3)cc1	T cruzi growth-1 97 | T cruzi growth-2 98 | T cruzi growth-3 inactive | 3T3 cytotox inactive | 3T3 cytotox 2 103
C[C@H]1CN([C@@H](C)CO)C(=O)c2cccc(NS(=O)(=O)c3cccs3)c2O[C@H]1CN(C)Cc1ccc(-c2ccccc2)cc1	none
C[C@H]1CCCCO[C@@H](CN(C)C(=O)Nc2ccc3c(c2)OCO3)[C@@H](C)CN([C@@H](C)CO)C(=O)c2cc(NC(=O)Cc3ccccc3)ccc2O1	T cruzi growth-1 inconclusive | T cruzi growth-2 103 | T cruzi growth-3 inactive | 3T3 cytotox inactive | 3T3 cytotox 2 inactive
Cc1ccc(NC(=O)C(Cc2ccccc2)N2C(=O)C3C4CCC(C4)C3C2=O)cc1[N+](=O)[O-] (stereo not given)	none (no result: GASC1 inh, T cruzi growth-1)
CC(C)C#Cc1ccc2c(c1)O[C@@H](CN(C)C(=O)c1ccccc1)[C@H](C)CN([C@H](C)CO)S2(=O)=O	T cruzi growth-1 99 | T cruzi growth-2 104 | T cruzi growth-3 inactive | 3T3 cytotox 46 | 3T3 cytotox 2 39
Cc1ccc(S(=O)(=O)N(C)C[C@@H]2OCCCC[C@H](C)Oc3ccc(NC(=O)Cc4ccccc4)cc3C(=O)N([C@H](C)CO)C[C@@H]2C)cc1	T cruzi growth-1 112 (no result: IDH1 mut inh) | T cruzi growth-2 101 | T cruzi growth-3 inactive | 3T3 cytotox inactive | 3T3 cytotox 2 inconclusive
COc1ccc2c3c([nH]c2c1)[C@H](CO)N(C(=O)C1CCCCC1)CC31CCN(S(C)(=O)=O)CC1	none (no result: T cruzi growth-1, IDH1 mut inh)
Cc1ccccc1S(=O)(=O)N(C)C[C@@H]1OCc2ccccc2-c2ccccc2C(=O)N([C@H](C)CO)C[C@@H]1C	T cruzi growth-1 inconclusive | T cruzi growth-2 inactive | T cruzi growth-3 inactive | 3T3 cytotox inactive | 3T3 cytotox 2 inactive
COc1ccc2c3c(n(C)c2c1)[C@H](CO)N(C)CC31CCN(S(=O)(=O)c2cccc(F)c2)CC1	none (no result: T cruzi growth-1, IDH1 mut inh)
CC(C)C(=O)Nc1ccc2c(c1)C(=O)N(C)[C@@H]1CC[C@H](CC(=O)NCc3cccc(F)c3)O[C@H]1CO2	none (no result: IDH1 mut inh)
C[C@H]1CN([C@@H](C)CO)C(=O)c2cccc(NS(=O)(=O)c3ccc(F)cc3)c2O[C@@H]1CN(C)C(=O)Nc1cccc2ccccc12	none (no result: T cruzi growth-1)
CC(=O)N1CCCCN2[C@@H](CO)[C@@H](c3ccc(-c4cccc(C)c4)cc3)[C@@H]2C1	T cruzi growth-1 inconclusive (no result: IDH1 mut inh) | T cruzi growth-2 inactive | T cruzi growth-3 inactive | 3T3 cytotox 42 | 3T3 cytotox 2 62
C[C@@H]1CN([C@@H](C)CO)S(=O)(=O)c2ccc(/C=C/c3ccccc3)cc2O[C@H]1CN(C)C(=O)c1ccncc1	T cruzi growth-1 101.2 | T cruzi growth-2 103.1 | T cruzi growth-3 inactive | 3T3 cytotox 38.4 | 3T3 cytotox 2 69.7
